In brackets after ≈: the same amount, converted by molar mass. Activity calls are given as the source filed them. The calls are words filed in the database; no cut-off is given here.
Tests used:
[1] = target: T1, Bifunctional epoxide hydrolase 2 (Homo sapiens, UniProt P34913); assay: Inhibition of human sEH (1 to 555 residues) expressed in Escherichia coli BL21-(DE3) using PHOME substrate incubated for 30 to 45 mins by fluorescence based assay
T1 sequence (P34913 whole entry): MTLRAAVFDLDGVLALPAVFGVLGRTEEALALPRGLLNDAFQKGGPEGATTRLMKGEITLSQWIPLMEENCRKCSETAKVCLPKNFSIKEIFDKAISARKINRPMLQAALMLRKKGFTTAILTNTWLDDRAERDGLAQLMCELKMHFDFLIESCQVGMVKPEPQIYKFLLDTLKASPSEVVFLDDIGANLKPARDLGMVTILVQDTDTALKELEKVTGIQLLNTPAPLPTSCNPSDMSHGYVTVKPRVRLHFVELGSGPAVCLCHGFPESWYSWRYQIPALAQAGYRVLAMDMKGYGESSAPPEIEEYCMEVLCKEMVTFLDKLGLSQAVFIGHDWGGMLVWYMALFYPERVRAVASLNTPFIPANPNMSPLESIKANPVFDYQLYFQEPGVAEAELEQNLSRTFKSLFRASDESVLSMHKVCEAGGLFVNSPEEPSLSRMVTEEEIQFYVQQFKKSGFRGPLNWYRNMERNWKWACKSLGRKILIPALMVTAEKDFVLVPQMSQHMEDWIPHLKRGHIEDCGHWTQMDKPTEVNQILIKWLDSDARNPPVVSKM

[2] = target: T2, Polyunsaturated fatty acid 5-lipoxygenase (Homo sapiens, UniProt P09917); assay: Inhibition of 5-LOX (unknown origin) expressed in Escherichia coli BL21-(DE3) pre-incubated for 15 mins before AA substrate addition and measured after 10 mins by HPLC/UV assay
T2 sequence (P09917 whole entry): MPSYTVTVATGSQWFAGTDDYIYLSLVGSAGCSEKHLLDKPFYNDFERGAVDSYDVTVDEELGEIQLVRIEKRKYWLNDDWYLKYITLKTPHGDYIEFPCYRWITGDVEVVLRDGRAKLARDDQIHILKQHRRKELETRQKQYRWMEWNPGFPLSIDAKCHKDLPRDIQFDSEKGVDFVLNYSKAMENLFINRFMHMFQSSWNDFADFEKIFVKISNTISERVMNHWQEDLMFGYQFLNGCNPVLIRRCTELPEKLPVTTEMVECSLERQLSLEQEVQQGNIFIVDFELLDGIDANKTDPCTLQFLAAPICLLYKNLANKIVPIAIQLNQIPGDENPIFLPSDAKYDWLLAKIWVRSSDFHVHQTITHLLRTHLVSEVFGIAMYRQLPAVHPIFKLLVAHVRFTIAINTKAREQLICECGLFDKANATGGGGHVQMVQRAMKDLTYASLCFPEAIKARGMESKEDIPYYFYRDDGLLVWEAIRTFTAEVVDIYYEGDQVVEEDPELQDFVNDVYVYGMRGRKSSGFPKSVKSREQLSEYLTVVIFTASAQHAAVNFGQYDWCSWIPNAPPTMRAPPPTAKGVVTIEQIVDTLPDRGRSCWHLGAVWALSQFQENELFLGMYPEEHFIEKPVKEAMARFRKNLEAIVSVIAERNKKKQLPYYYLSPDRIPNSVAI
Outline: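 Recombinant 5-LOX activity measured with arachidonic acid as substrate; product formation monitored by HPLC. IC50 from at least three independent determinations (n ≥ 3), reported with 95% confidence interval.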

[3] = Solubility in pH 7.4 DPBS buffer; format: physicochemical
[4] = tested on: Mus musculus; assay: Anti-fibrotic activity in C57BL/6 mouse model of unilateral ureter obstruction-induced kidney inflammation and fibrosis assessed as inhibition of tubulo-interstitial fibrosis by measuring reduced fibrillar collagen at 3 mg/kg, ip dosed daily for 7 days by Sirius red staining method; format: functional, organism-based; conditions: time 7.0 day
Outline: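 Mice with unilateral ureter obstruction to induce kidney inflammation and fibrosis, given compound or vehicle intraperitoneally. Ligated (UUO) and contralateral kidneys taken at day 7. Fibrosis read by AZAN and Sirius Red staining, with Sirius Red imaged under bright and polarized light. Macrophages detected by F4/80 staining, quantified as positive area. Col1a1, FN1, TNFα and Ccl2 mRNA measured in whole-kidney homogenates by real-time qRT-PCR normalized to GAPDH.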

[5] = tested on: HepG2; assay: Cytotoxicity in human HepG2 cells assessed as reduction in on cell viability at 7 uM incubated for 48 hrs by CellTiter-Glo luminescent cell viability assay; format: cell-based; conditions: hepg2, 48 h
Outline: (§1)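 Cell viability measured by CellTiter-Glo luminescence, quantifying ATP as an indicator of viable cells.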

[6] = tested on: HepG2; assay: Cytotoxicity in human HepG2 cells assessed as effect on cell viability up to 25 uM incubated for 48 hrs by CellTiter-Glo luminescent cell viability assay; format: cell-based; conditions: hepg2, 48 h; outline: as §1
[7] = Metabolic stability in rat liver microsomes assessed as compound remaining after 60 mins; format: ADME, Microsome; conditions: read-out: Stabilty
Outline: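 Compound incubated with rat liver microsomes for 60 min; percent parent compound remaining determined; n ≥ 3.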

IC50 [1]	IC50 [2]	Compound	other results
2.1 nM	96 nM	C[C@H](C#Cc1cccc(C(=O)NCCC(c2ccccc2)c2ccc(Cl)c(Cl)c2)c1)N(O)C(N)=O (stereo partly drawn)	
16 nM	1000 nM	CC(C#Cc1cccc(C(=O)NCc2ccccc2OC(F)(F)F)c1)N(O)C(N)=O (stereo not drawn)	
22 nM	500 nM	CCC(C#Cc1cccc(C(=O)NCc2ccccc2C(F)(F)F)c1)N(O)C(N)=O (stereo not drawn)	
5 nM	600 nM	CC(C)CC(C#Cc1cccc(C(=O)NCc2ccccc2C(F)(F)F)c1)N(O)C(N)=O (stereo not drawn)	
130 nM		O=C(Cc1ccc(Oc2nc3ccccc3s2)cc1F)NCCc1ccc(F)cc1	
2.4 nM	1000 nM	C[C@H](C#Cc1cccc(C(=O)NCCC(c2ccccc2)c2ccc(S(N)(=O)=O)cc2)c1)N(O)C(N)=O (stereo partly drawn)	
1.6 nM	220 nM	C[C@H](C#Cc1cccc(C(=O)NCCC(c2ccc(F)cc2)c2ccc(C(F)(F)F)cc2)c1)N(O)C(N)=O (stereo partly drawn)	solubility [3]: 3 µM (≈ 1.58 µg/mL); Activity [4]: inactive; Activity [5]: Toxic; Activity [6]: Non-Toxic; remaining at 1 h [7]: 66%
60 nM	600 nM	C[C@H](C#Cc1cccc(C(=O)NCc2ccccc2C(F)(F)F)c1)N(O)C(N)=O	
1 nM		CNc1nc(C)nc(N2CCC(C(=O)NCc3ccccc3OC(F)(F)F)CC2)n1	
6 nM		CS(=O)(=O)c1ccc(C(CCNC(=O)c2ccc(C#N)nc2)c2ccc(F)cc2)cc1 (stereo not drawn)	
3 nM		CNc1nc(C)nc(N2CCC(C(=O)NCc3ccccc3C(F)(F)F)CC2)n1	
2600 nM	1000 nM	CC(C#Cc1ccc(C(=O)NCc2ccccc2C(F)(F)F)cc1)N(O)C(N)=O (stereo not drawn)	
2700 nM	90 nM	C[C@H](C#Cc1ccc(Cc2ccc(F)cc2)s1)N(O)C(N)=O [ATRELEUTON]	solubility [3]: 30 µM (≈ 9.55 µg/mL)
60 nM	700 nM	C[C@@H](C#Cc1cccc(C(=O)NCc2ccccc2C(F)(F)F)c1)N(O)C(N)=O	
3 nM	160 nM	C[C@H](C#Cc1cccc(C(=O)NCC[C@@H](c2ccc(F)cc2)c2ccc(C(F)(F)F)cc2)c1)N(O)C(N)=O	
1200 nM	3100 nM	CC(C#Cc1cccc(C(=O)NCCc2ccc(F)cc2)c1)N(O)C(N)=O (stereo not drawn)	
3100 nM	1700 nM	CC(C#Cc1cccc(C(=O)NCCc2c[nH]c3ccccc23)c1)N(O)C(N)=O (stereo not drawn)	
50 nM	4000 nM	NC(=O)N(O)CC#Cc1cccc(C(=O)NCc2ccccc2C(F)(F)F)c1	
9000 nM	4000 nM	CC(C#Cc1cccc(C(=O)NCc2cccc(F)c2)c1)N(O)C(N)=O (stereo not drawn)	

IC50 [1]	IC50 [2]	Compound	other results
2.4 nM	260 nM	C[C@H](C#Cc1cccc(C(=O)NCCC(c2ccc(F)cc2)c2ccc(OC(F)(F)F)cc2)c1)N(O)C(N)=O (stereo partly drawn)	solubility [3]: 10 µM (≈ 5.44 µg/mL); remaining at 1 h [7]: 43%
3 nM	900 nM	C[C@H](C#Cc1cccc(C(=O)NCCC(c2ccccc2)c2ccc(NS(C)(=O)=O)cc2)c1)N(O)C(N)=O (stereo partly drawn)	
7 nM	110 nM	CC(C#Cc1cccc(C(=O)NCCC(c2ccccc2)c2ccc(OC(F)(F)F)cc2)c1)N(O)C(N)=O (stereo not drawn)	
500 nM	10000 nM	CC(C#Cc1cncc(C(=O)NCc2ccccc2C(F)(F)F)c1)N(O)C(N)=O (stereo not drawn)	
3 nM		CNc1nc(C)nc(N2CCC(C(=O)NCc3ccc(F)cc3C(F)(F)F)CC2)n1	
2.7 nM	150 nM	CC(C#Cc1cccc(C(=O)NCCC(c2ccccc2)c2ccc(C(F)(F)F)cc2)c1)N(O)C(N)=O (stereo not drawn)	
600 nM	4000 nM	CC(C#Cc1ccc(C(=O)NCc2ccccc2C(F)(F)F)o1)N(O)C(N)=O (stereo not drawn)	
2 nM	300 nM	CC(C#Cc1cccc(C(=O)NCCC(c2ccccc2)c2ccccc2)c1)N(O)C(N)=O (stereo not drawn)	solubility [3]: 3 µM (≈ 1.32 µg/mL); remaining at 1 h [7]: 27%
40 nM	600 nM	CC(C#Cc1cccc(C(=O)NCc2ccc(Cl)cc2Cl)c1)N(O)C(N)=O (stereo not drawn)	
90 nM	700 nM	CC(C#Cc1cccc(C(=O)NCc2ccccc2C(F)(F)F)c1)N(O)C(N)=O (stereo not drawn)	
29 nM	1300 nM	CC(C#Cc1cccc(C(=O)NCc2ccc(F)cc2C(F)(F)F)c1)N(O)C(N)=O (stereo not drawn)	
11 nM	500 nM	CC(C)C(C#Cc1cccc(C(=O)NCc2ccccc2C(F)(F)F)c1)N(O)C(N)=O (stereo not drawn)	
5 nM	110 nM	C[C@H](C#Cc1cccc(C(=O)NCCN(c2ccccc2)c2ccccc2)c1)N(O)C(N)=O	solubility [3]: 3 µM (≈ 1.33 µg/mL); remaining at 1 h [7]: 17%
4 nM	1700 nM	COc1ccc(CNC(=O)c2cccc(C#CC(C)N(O)C(N)=O)c2)c(C(F)(F)F)c1 (stereo not drawn)	
3 nM	230 nM	C[C@H](C#Cc1cccc(C(=O)NCC[C@H](c2ccc(F)cc2)c2ccc(C(F)(F)F)cc2)c1)N(O)C(N)=O	
2 nM	160 nM	CC(C#Cc1cccc(C(=O)NCCC(c2ccccc2)c2ccc(F)cc2)c1)N(O)C(N)=O (stereo not drawn)	
3100 nM	1700 nM	Cc1ccc(C(=O)NCc2ccccc2C(F)(F)F)cc1C#CC(C)N(O)C(N)=O (stereo not drawn)	
12 nM	300 nM	CCCC(C#Cc1cccc(C(=O)NCc2ccccc2C(F)(F)F)c1)N(O)C(N)=O (stereo not drawn)	
2 nM	120 nM	CC(C#Cc1cccc(C(=O)NCCC(c2ccccc2)c2ccc(Cl)cc2)c1)N(O)C(N)=O (stereo not drawn)	
